# Reference: publication PMC3500602 (Free radical research, 2011)
# Tests used:
# [1] = Metal-centered reduction potential E1/2 for Mn^IIIP/Mn^IIP redox couple; assay type: physicochemical
# [2] = system: human epithelial colorectal adenocarcinoma Caco-2; assay: WST-1-based cytotoxicity assay, Caco-2; assay type: cell-based; conditions: read-out: IC50 values for MnPs in the absence of ascorbate; Caco-2, 96 h, WST-1, no ascorbate
# [3] = system: four tumour cell lines (Caco-2, HCT116, 4T1 and Hela); assay: WST-1-based cytotoxicity assay, statements across the four tumour cell lines; conditions: for cytotoxicity relative to MnTnHex-2-PyP^5+ in the presence of ascorbate: slopes of curves in Figure 5; for effect of low levels on the cell: Figures 5 and 6; for toxicity of MnP in its own right: absence of ascorbate, 30 µM MnP, HCT116, 4T1, Hela
# [4] = cited from earlier work; for SOD activity log kcat (O2^·−): cyt c assay, 0.05 M phosphate buffer, pH 7.8, 25 ± 1°C
# [5] = system: SOD-deficient E. coli; conditions: cited from earlier work; for efficacy in protecting SOD-deficient E. coli: ortho vs meta
# [6] = cited from earlier work
# [7] = plastic-backed silica-gel TLC plates, 1:1:8 = KNO3(sat):H2O:CH3CN; cited from earlier work
# [8] = system: 4T1 mouse breast carcinoma cells; assay: Clonogenic assay, 4T1; assay type: cell-based; conditions: 4T1, ascorbate 1 mM or MnTnHex-2-PyP^5+ 15 and 30 µM alone, 24 h
# [9] = system: HCT116 human colorectal carcinoma cells; assay: Clonogenic assay, HCT116; assay type: cell-based; conditions: HCT116, ascorbate 0.5 mM or MnTnHex-2-PyP^5+ 15 and 30 µM alone, 24 h
# [10] = system: 4T1 tumour cells; assay: LCMS/MS analysis of MnTnHex-2-PyP^5+ levels in 4T1 cells; assay type: in vitro ADME, mouse
# Outline: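 4T1 cells at 1,440,000 per plate in 10 mL DMEM (high glucose, 10% FBS), attached 24 h (~80% confluence), then given 0.5 or 1 mM ascorbate, 5, 15 or 30 µM porphyrin, or combinations, for 24 h. PBS-rinsed, RIPA-lysed on ice, sonicated, spun; lysate porphyrin by LC-MS/MS normalised to Bradford protein. Intracellular concentration calculated assuming 2.19 µL cell volume/mg protein.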
# [11] = MnTnHex-2-PyP^5+ levels in tumour and muscle by LCMS/MS; assay type: in vivo, Balb/c mice
# Outline: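 Female Balb/c mice (6–8 weeks, ~22 g) bearing subcutaneous flank 4T1 tumours (10^6 cells), treated from ~200 mm3 for 15 days with porphyrin 1 mg/kg twice daily sc, with or without sodium ascorbate 2 g/kg twice daily ip given 1 h later. Tumour and opposite-leg muscle homogenised, deproteinised with 1% acetic acid in methanol, dried, reconstituted; porphyrin by LC-MS/MS, µM in homogenate.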
# [12] = n-octanol-water partition coefficient, log Pow; assay type: physicochemical
# [13] = system: Caco-2 cells; assay: Identification of species involved in cytotoxicity; assay type: cell-based, human
# Outline: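 Caco-2 cells at 10,000/well in alpha-MEM with 10% FBS; after 24 h at 37°C, 5% CO2, exposed to 30 µM Mn porphyrin, 3.3 mM ascorbate or both, with or without 1,500 units/mL catalase or 5 mM mannitol, for 96 h. Cells PBS-washed, WST-1 added for 2 h at 37°C, A450/595 read, % viability versus no-drug cells after cell-free blank subtraction.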
# [14] = Rate constant for the oxidation of Mn^IIP with oxygen; conditions: estimated from Mn^IITM-4-PyP^4+ value and structure-activity relationship
structure (smiles),measurement,setting,value
"CC[n+]1ccccc1-c1c2nc(c(-c3cccc[n+]3CC)c3ccc([n-]3)c(-c3cccc[n+]3CC)c3nc(c(-c4cccc[n+]4CC)c4ccc1[n-]4)C=C3)C=C2.[Mn+3] [MnTE-2-PyP^5+, Mn(III) meso-tetrakis(N-ethylpyridinium-2-yl)porphyrin]",E1/2 difference relative to MnTnHex-2-PyP^5+ (less positive / more negative),[1],~ 100 mV
same,IC50,[2],470 µM
same,cytotoxicity relative to MnTnHex-2-PyP^5+ in the presence of ascorbate,"[3]; 4T1, Hela",more cytotoxic
same,cytotoxicity relative to MnTnHex-2-PyP^5+ in the presence of ascorbate,"[3]; HCT116, Caco-2",equally
same,effect of low levels on the cell,[3],beneficial
same,fold more potent SOD mimic than meta MnTE-3-PyP^5+,[4],10 fold
same,SOD activity log kcat (O2^·−),[4],7.76
same,efficacy in protecting SOD-deficient E. coli,[5],equally efficacious
"CC[n+]1cccc(-c2c3nc(c(-c4ccc[n+](CC)c4)c4ccc([n-]4)c(-c4ccc[n+](CC)c4)c4nc(c(-c5ccc[n+](CC)c5)c5ccc2[n-]5)C=C4)C=C3)c1.[Mn+3] [MnTE-3-PyP^5+, Mn(III) meso-tetrakis(N-ethylpyridinium-3-yl)porphyrin, reference compound]",fold more lipophilic than ortho MnTE-2-PyP^5+,[6],10 fold
same,fold more accumulation within E. coli cell than MnTE-2-PyP^5+,[5],10 fold
same,efficacy in protecting SOD-deficient E. coli,[5],equally efficacious
"C[n+]1ccc(-c2c3nc(c(-c4cc[n+](C)cc4)c4ccc([n-]4)c(-c4cc[n+](C)cc4)c4nc(c(-c5cc[n+](C)cc5)c5ccc2[n-]5)C=C4)C=C3)cc1.[Mn+3] [MnTM-4-PyP^5+, Mn(III) meso-tetrakis(N-methylpyridinium-4-yl)porphyrin, reference compound]",SOD activity log kcat (O2^·−),[4],6.58
same,Lipophilicity Rf,[7],0.064
"CCCCCC[n+]1ccccc1-c1c2nc(c(-c3cccc[n+]3CCCCCC)c3ccc([n-]3)c(-c3cccc[n+]3CCCCCC)c3nc(c(-c4cccc[n+]4CCCCCC)c4ccc1[n-]4)C=C3)C=C2.[Mn+3] [MnTnHex-2-PyP^5+, Mn(III) meso-tetrakis(N-n-hexylpyridinium-2-yl)porphyrin]",IC50,[2],170 µM
same,toxicity of MnP in its own right,[3],exerted toxicity
same,"ability to produce colonies, single agent",[8],did not affect
same,"ability to produce colonies, single agent",[9],did not affect
same,MnP concentration in the cells relative to the medium,[10]; 30 µM MnP in medium,~ 4 times
same,more MnP found within cells with MnP/ascorbate compared to MnP alone,"[10]; 4T1 cells, depending on concentrations of ascorbate and porphyrin",≤ 29%
same,enhancement of MnP accumulation by ascorbate in muscle,"[11]; MnP/ascorbate vs MnP treated mice, muscle",54%
same,enhancement of MnP accumulation by ascorbate in tumour,"[11]; MnP/ascorbate vs MnP treated mice, tumour",33%
same,accumulation in tumour relative to muscle from the opposite leg,"[11]; MnTnHex-2-PyP^5+ 1 mg/kg twice daily sc, tissue homogenates",higher accumulation in tumour
same,SOD activity log kcat (O2^·−),[4],7.48
"CCCCCC[n+]1cccc(-c2c3nc(c(-c4ccc[n+](CCCCCC)c4)c4ccc([n-]4)c(-c4ccc[n+](CCCCCC)c4)c4nc(c(-c5ccc[n+](CCCCCC)c5)c5ccc2[n-]5)C=C4)C=C3)c1.[Mn+3] [MnTnHex-3-PyP^5+, Mn(III) meso-tetrakis(N-n-hexylpyridinium-3-yl)porphyrin]",E1/2 difference relative to MnTE-2-PyP^5+ (more negative),[1],~150 mV
same,E1/2 difference relative to MnTnHex-2-PyP^5+ (less positive / more negative),[1],~ 250 mV
same,fold more lipophilic than MnTnHex-2-PyP^5+,[12],~ 10 fold
same,IC50,[2],140 µM
same,toxicity of MnP in its own right,[3],not significantly toxic
same,effect of low levels on the cell,[3],beneficial
same,toxicity of MnP by itself to Caco-2 cells,"[13]; Caco-2, 30 µM MnP, no ascorbate, Figure 9",less toxic
same,effect of mannitol on cytotoxicity,"[13]; Caco-2, 5 mM mannitol, 4 days",blocked significantly
same,SOD activity log kcat (O2^·−),[4],6.64
same,accumulation within E. coli cell relative to MnTnHex-2-PyP^5+,[5]; absence of exogenous reductant,several-fold more
CC[n+]1ccccc1-c1c2nc(c(-c3cccc[n+]3CC)c3ccc([n-]3)c(-c3cccc[n+]3CC)c3nc(c(-c4cccc[n+]4CC)c4ccc1[n-]4)C=C3)C=C2.[Mn+2] [Mn^IITE-2-PyP^4+],rate constant for the reaction with O2,[14],80000 M⁻¹ s⁻¹
